The subject of experiment [1] is Huh-7. Nature of the experiment: Induction of apoptosis in human HuH7 cells assessed as early apoptotic cells at 1 uM after 24 hrs by Annexin V-FITC/propidium iodide staining-based flow cytometric analysis (reference value: 0.17%). The format is functional. Background: A flow cytometer gives signals particle by particle.
For experiment [2], the system named is Huh-7. Nature of the experiment: Cell cycle arrest in human HuH7 cells assessed as accumulation of cells at G1 phase at 1 uM after 48 hrs by propidium iodide staining-based flow cytometric analysis (reference value: 44.2%). The format is functional.
Experiment [3] relates to Mahlavu. Nature of the experiment: Cytotoxicity against human Mahlavu cells after 48 hrs by RTCA analysis. The format is functional, cell-based. Summed up: (§1)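 xCELLigence impedance real-time growth assay. Huh7 (2000) or Mahlavu (1000) cells plated, treated after 24 h at log phase with a 2-fold dilution series (4 steps) from a top concentration of 1. Cell index recorded every 10 min for 24 h, then every 30 min. Growth inhibition normalized to DMSO; IC50 taken at 24, 48, 72 h.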

Experiment [4] has as its system Mahlavu. Nature of the experiment: Cell cycle arrest in human Mahlavu cells assessed as accumulation of cells at G1 phase at 1 uM after 48 hrs by propidium iodide staining-based flow cytometric analysis (reference value: 43.5%). The format is functional.
The subject of experiment [5] is Mahlavu. Nature of the experiment: Down-regulation of cyclin-B1 protein expression in human Mahlavu cells at 1 uM after 24 to 72 hrs by Western blot analysis. The format is functional, cell-based. (In general: Immunoblotting shows a protein as a band on a membrane.)
Experiment [6] relates to Mahlavu. The experiment can be described thus: Induction of apoptosis in human Mahlavu cells assessed as necrotic cells at 1 uM after 72 hrs by Annexin V-FITC/propidium iodide staining-based flow cytometric analysis (reference value: 0.22%). The format is functional.
A further experiment deals with HCT-116. The experiment can be described thus: Cytotoxicity against human HCT116 cells after 72 hrs by SRB assay. The format is functional, cell-based. Conditions: Homo sapiens, HCT-116, 72 h; read-out: IC50. Summed up:
(§2)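 SRB assay. Cells plated per well (HCT116 3000; Huh7, Hep3B, HepG2, MCF-7 2000; Mahlavu, FOCUS, SNU475 1000) and grown 24 h. Compounds came from 20 mM DMSO stocks and were tested in triplicate, 40 to 2,5 (or 2,5 to 0,03) per printed range, for 72 h. Cells fixed in 10% TCA, stained with 0.4% SRB, dye dissolved in 10 mM Tris, A515 read. IC50 derived after DMSO normalization.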
In general terms: In SRB staining, fixed cells bind dye roughly in proportion to their protein.

For experiment [7], the system named is Huh-7. Nature of the experiment: Induction of apoptosis in human HuH7 cells assessed as late apoptotic cells at 1 uM after 24 hrs by Annexin V-FITC/propidium iodide staining-based flow cytometric analysis (reference value: 2.51%). The format is functional.
Experiment [8] has as its system Huh-7. The experiment can be described thus: Induction of apoptosis in human HuH7 cells assessed as early apoptotic cells at 1 uM after 72 hrs by Annexin V-FITC/propidium iodide staining-based flow cytometric analysis (reference value: 0.03%). The format is functional.
For experiment [9], the system named is Mahlavu. Nature of the experiment: Down-regulation of cyclin E protein expression in human Mahlavu cells at 1 uM after 24 to 72 hrs by Western blot analysis. The format is functional, cell-based.
Experiment [10] deals with Mahlavu. Nature of the experiment: Cell cycle arrest in human Mahlavu cells assessed as accumulation of cells at S phase at 1 uM after 48 hrs by propidium iodide staining-based flow cytometric analysis (reference value: 11.6%). The format is functional.
For experiment [11], the system named is Huh-7. The experiment can be described thus: Induction of apoptosis in human HuH7 cells assessed as increase in cleaved PARP levels at 1 uM after 72 hrs by Western blot analysis. The format is functional, cell-based.
Experiment [12] relates to Mahlavu. Nature of the experiment: Cytotoxicity against human Mahlavu cells after 24 hrs by RTCA analysis. The format is functional, cell-based. The gist of the method:
as §1

Experiment [13] relates to Huh-7. The experiment can be described thus: Down-regulation of CDK2 protein expression in human HuH7 cells at 1 uM after 24 to 72 hrs by Western blot analysis. The format is functional, cell-based.
The subject of experiment [14] is Huh-7. The experiment can be described thus: Cytotoxicity against human HuH7 cells after 72 hrs by RTCA analysis. The format is functional, cell-based. To be noted: Huh-7, 72 h. The gist of the method:
as §1

For experiment [15], the system named is Huh-7. The experiment can be described thus: Down-regulation of cyclin E protein expression in human HuH7 cells at 1 uM after 24 to 72 hrs by Western blot analysis. The format is functional, cell-based.
The subject of experiment [16] is Mahlavu. Nature of the experiment: Cell cycle arrest in human Mahlavu cells assessed as accumulation of cells at G2/M phase at 1 uM after 24 hrs by propidium iodide staining-based flow cytometric analysis (reference value: 24.7%). The format is functional.
Experiment [17] has as its system Mahlavu. Nature of the experiment: Induction of apoptosis in human Mahlavu cells assessed as early apoptotic cells at 1 uM after 72 hrs by Annexin V-FITC/propidium iodide staining-based flow cytometric analysis (reference value: 0.24%). The format is functional.
The subject of experiment [18] is Huh-7. Nature of the experiment: Cytotoxicity against human HuH7 cells after 72 hrs by SRB assay. To be noted: Homo sapiens, Huh-7, 72 h; read-out: IC50. The format is functional, cell-based. Summed up:
as §2

For experiment [19], the system named is Huh-7. Nature of the experiment: Induction of apoptosis in human HuH7 cells assessed as late apoptotic cells at 1 uM after 72 hrs by Annexin V-FITC/propidium iodide staining-based flow cytometric analysis (reference value: 2.34%). The format is functional.
The test system of experiment [20] is Mahlavu. The experiment can be described thus: Cell cycle arrest in human Mahlavu cells assessed as accumulation of cells at S phase at 1 uM after 24 hrs by propidium iodide staining-based flow cytometric analysis (reference value: 23.2%). The format is functional.
Experiment [21] concerns Mahlavu. The experiment can be described thus: Induction of apoptosis in human Mahlavu cells assessed as late apoptotic cells at 1 uM after 48 hrs by Annexin V-FITC/propidium iodide staining-based flow cytometric analysis (reference value: 1.45%). The format is functional.

The structures appear in SMILES notation. pIC50: −log10 of the molar value. Calls of active or inactive are those of the source. No cut-off for these calls is given here.

Usually pIC50 stands for the negative decadic logarithm of the IC50, by convention in mol/L. With `COc1ccc2c3c(c4cc(OC)c(OC)cc4c2c1)CN1CCCC[C@@H]1C3`, the Activity amounted to 0.07% with Huh-7 [1]; 54.6% in the experiment with Huh-7 [2]; 44.6% in the experiment on Mahlavu [4]; 1.84% in the experiment with Mahlavu [6]; 1.03% in the experiment with Huh-7 [7]; 0.1% in the experiment with Huh-7 [8]. For the same molecule, the Activity with Mahlavu [10] worked out at 10.5%; in the experiment with Mahlavu [16] it was 23.7%; with Mahlavu [17], 0.13%; in the experiment on Huh-7 [19], 16.15%; in the experiment with Mahlavu [20], 17.5%; with Mahlavu [21], 7.07%. Also, the pIC50 in the experiment on Mahlavu [3] is 6.40; in the experiment with HCT-116, 6.15; with Mahlavu [12] it was 6.70; in the experiment on Huh-7 [14], 6.15; with Huh-7 [18], 8.10. Further, the result with Mahlavu [5], in the experiment with Mahlavu [9], in the experiment on Huh-7 [11], in the experiment with Huh-7 [13] and with Huh-7 [15] was Active.

For the molecule `COc1ccc2c3c(c4cc(OC)c(OC)cc4c2c1)CN1CCCCC1C3O` (racemic), the Activity was found to be 0% with Huh-7 [1]; 35.5% in the experiment with Huh-7 [2]; 37.2% in the experiment on Mahlavu [4]; 2.26% in the experiment with Mahlavu [6]; 0.93% with Huh-7 [7]; 0.2% in the experiment with Huh-7 [8]. The Activity in the experiment on Mahlavu [10] worked out at 9.5%; in the experiment on Mahlavu [16], 32.4%; in the experiment with Mahlavu [17], 0%; in the experiment on Huh-7 [19] it was 17.97%; with Mahlavu [20], 14.3%; in the experiment on Mahlavu [21], 0.98%. Further, the pIC50 is 8.40 in the experiment with Mahlavu [3]; above 9.00 in the experiment on HCT-116; 8.00 in the experiment on Mahlavu [12]; 6.40 in the experiment with Huh-7 [14]; 8.70 in the experiment on Huh-7 [18]. The outcome in the experiment on Mahlavu [5], in the experiment on Mahlavu [9], with Huh-7 [11], in the experiment with Huh-7 [13] and with Huh-7 [15] was Active.

The record behind these values is ChEMBL document CHEMBL4316592, “Synthesis of new derivatives of boehmeriasin A and their biological evaluation in liver cancer” (Eur J Med Chem, 2019).
